According to ChEMBL document CHEMBL4414555, “Constituents from Nauclea latifolia with Anti-Haemophilus influenzae Type b Inhibitory Activities” (2019):
Values after ≈ are worked out from the molar mass of the structure shown.

Tests used:
Format in all cases: functional
Haemophilus influenzae [1] = test: Ratio of MBC to MIC for Haemophilus influenzae type b ATCC 49247 by M7-A9 microdilution method
Haemophilus influenzae [2] = test: Bactericidal activity against Haemophilus influenzae type b ATCC 49247 incubated for 24 hrs followed by transferring to freshly prepared broth medium and measured after 24 hrs by M7-A9 microdilution method; details: type b ATCC 49247, 24 h
Haemophilus influenzae [3] = test: Antibacterial activity against Haemophilus influenzae type b ATCC 49247 incubated for 24 hrs by M7-A9 microdilution method; details: type b ATCC 49247, 24 h
Summary of the method: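 CLSI M7-A9 broth microdilution against H. influenzae ATCC 49247. Compounds held as 2 mg/mL DMSO stocks, diluted 2-fold in Mueller–Hinton broth across 50 to 0.1 μg/mL. Wells received inoculum standardized to 0.5 McFarland and were run in triplicate. After 24 h at 37 °C, MIC taken as the lowest concentration preventing visible turbidity. Ciprofloxacin served as positive control.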

Row | Structure (SMILES) | Ratio (Haemophilus influenzae [1]) | MBC (Haemophilus influenzae [2]) [µg/mL] | MIC (Haemophilus influenzae [3]) [µg/mL]
1 | CC1(C)CC[C@]2(C(=O)O)CC[C@]3(C)C(=CC[C@@H]4[C@@]5(C)CC[C@H](O)[C@@](C)(CO)[C@@H]5[C@H](O)C[C@]43C)[C@@H]2C1 | 2.7 | 50 (≈ 102 µM) | 18.8 (≈ 38.5 µM)
2 | C/C=C1/CO[C@H](O)[C@H]2C(=O)N3CCc4c([nH]c5ccccc45)[C@@H]3C[C@@H]12 | 2.7 | 12.5 (≈ 36.9 µM) | 4.7 (≈ 13.9 µM)
3 | C/C=C(/C=O)c1cc2n(c(=O)c1O)CCc1c-2[nH]c2ccccc12 | >1 | > 50 | 50 (≈ 156 µM)
4 | C[C@H]1OC=C2C(=O)N3CCc4c([nH]c5ccccc45)[C@@H]3C[C@H]2[C@@H]1C=O | 4 | 12.5 (≈ 37.2 µM) | 3.1 (≈ 9.22 µM)
5 | CC(O)c1coc2c(=O)n3c(cc12)-c1[nH]c2ccccc2c1CC3 (centres undefined) | 2 | 50 (≈ 156 µM) | 25 (≈ 78 µM)
6 | C[C@H]1[C@H](C)CC[C@]2(C(=O)O)CC[C@]3(C(=O)O)C(=CC[C@@H]4[C@@]5(C)CC[C@H](O)C(C)(C)[C@@H]5CC[C@]43C)[C@H]12 | >2 | > 50 | 25 (≈ 51.4 µM)
7 | CC1(C)CC[C@]2(C(=O)O)CC[C@]3(C)C(=CC[C@@H]4[C@@]5(C)CC[C@H](O)[C@@](C)(CO)[C@@H]5[C@H](O)C[C@]43C)[C@@H]2[C@@H]1O | 2.7 | 50 (≈ 99.1 µM) | 18.8 (≈ 37.2 µM)
8 | C[C@@H]1CC[C@]2(C(=O)O)CC[C@]3(C)C(=CC[C@@H]4[C@@]5(C)CC[C@@H]6OC([C@H]7[C@@H]8C[C@H]9c%10[nH]c%11ccccc%11c%10CCN9C(=O)C8=CO[C@@H]7C)OC[C@]6(CO)[C@@H]5CC[C@]43C)[C@@H]2[C@]1(C)O (some centres undefined) | 2 | 50 (≈ 60.7 µM) | 25 (≈ 30.4 µM)
9 | C[C@H]1[C@H](C)CC[C@]2(C(=O)O)CC[C@]3(C(=O)O)C(=CC[C@@H]4[C@@]5(C)CCC(=O)C(C)(C)[C@@H]5CC[C@]43C)[C@H]12 | 2.7 | 50 (≈ 103 µM) | 18.8 (≈ 38.8 µM)
10 | COC(OC)[C@H]1[C@@H]2C[C@H]3c4[nH]c5ccccc5c4CCN3C(=O)C2=CO[C@@H]1C | >1 | > 50 | 50 (≈ 131 µM)
11 | C/C=C1/COC(=O)[C@H]2C(=O)N3CCc4c([nH]c5ccccc45)[C@@H]3C[C@@H]12 | 2.7 | 12.5 (≈ 37.2 µM) | 4.7 (≈ 14 µM)
12 | O=C(O)c1cn(C2CC2)c2cc(N3CCNCC3)c(F)cc2c1=O [CIPROFLOXACIN] | 1 | 1.6 (≈ 4.83 µM) | 1.6 (≈ 4.83 µM)
13 | C[C@@H]1CC[C@]2(C(=O)O)CC[C@]3(C)C(=CC[C@@H]4[C@@]5(C)CC[C@H](O)C(C)(C)[C@@H]5CC[C@]43C)[C@@H]2[C@]1(C)O [POMOLIC ACID] | 2.7 | 50 (≈ 106 µM) | 18.8 (≈ 39.8 µM)
